Assay results as given in ChEMBL document CHEMBL3272122, “4-(6-Methoxy-2-naphthyl)butan-2-one and related analogues, a novel structural class of antiinflammatory compounds” (1978).
Calls of active or inactive are those of the source. The rule behind the calls is not given here.

Legend:
[1] = test system: Rattus norvegicus; assay: Antiinflammatory activity in Wistar rat assessed as inhibition of cotton pellet-induced granuloma formation at 50 mg/kg, po after 5 days relative to control; assay type: functional; conditions: for inhibition in vivo at 50 mg/kg: 120 h
Method in brief: (§1)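 Preweighed sterile cotton wool pellets were implanted subcutaneously in rats, one on each side of a ventral midline incision. Compounds were suspended in 0.7% methylcellulose and given orally once daily on days 0–5, starting 2–3 h before implantation; controls received vehicle (10 mL/kg). On day 6 the pellets were removed and dried at 80 °C to constant weight. Mean granuloma per rat was compared with controls by Student's t test.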

[2] = test system: Rattus norvegicus; assay: Antiinflammatory activity in Wistar rat assessed as inhibition of cotton pellet-induced granuloma formation at 3 mg/kg, po after 5 days relative to control; assay type: functional, organism-based; design: dose 3 mg/kg; method in brief: as §1
[3] = test system: Rattus norvegicus; assay: Antiinflammatory activity in Wistar rat assessed as inhibition of cotton pellet-induced granuloma formation at 100 mg/kg, po after 5 days relative to control; assay type: functional; conditions: 120 h; method in brief: as §1
[4] = test system: Rattus norvegicus; assay: Antiinflammatory activity in rat assessed as inhibition of carrageenan-induced paw edema at 300 mg/kg, po relative to control; assay type: functional
Method in brief: (§2)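 Carrageenan paw edema in rats, compounds given orally. Edema is expressed as percent inhibition.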

[5] = test system: Rattus norvegicus; assay: Antiinflammatory activity in Wistar rat assessed as inhibition of cotton pellet-induced granuloma formation at 10 mg/kg, po after 5 days relative to control; assay type: functional; conditions: 120 h; method in brief: as §1
[6] = test system: Rattus norvegicus; assay: Antiinflammatory activity in rat assessed as inhibition of carrageenan-induced paw edema at 15 mg/kg, po relative to control; assay type: functional; method in brief: as §2
[7] = test system: Rattus norvegicus; assay: Antiinflammatory activity in rat assessed as inhibition of carrageenan-induced paw edema at 100 mg/kg, po relative to control; assay type: functional; method in brief: as §2
[8] = species: Rattus norvegicus; assay: animal or person; conditions: po, read-out: INH
[9] = species: Rattus norvegicus; assay: animal or person; conditions: Wistar, po, 120 h, read-out: INH

Structure (SMILES)	inhibition in vivo at 50 mg/kg [1] [%]	also measured
CC(=O)CCc1ccc2cc(O)ccc2c1	5	–
CC(=O)CCc1ccc2cc(Cl)ccc2c1	53	–
CC(=O)Oc1ccccc1C(=O)O [ASPIRIN]	–	inhibition [2]: inactive; inhibition in vivo at 100 mg/kg [3]: 5%; inhibition in vivo at 300 mg/kg [4]: 31%
CNC(=O)Oc1ccc2cc(CCC(C)=O)ccc2c1	21	inhibition [2]: inactive
CCC(=O)CCc1ccc2cc(OC)ccc2c1	7	–
COc1ccc2cc(CCC(C)OC(C)=O)ccc2c1 (stereo not drawn)	38	–
CC(=O)CCc1ccc2cc(C)ccc2c1	34	–
COc1ccc2cc(CCC(C)OC(=O)c3cc(OC)c(OC)c(OC)c3)ccc2c1 (stereo not drawn)	41	–
COc1ccc2cc(CCC(C)(C)O)ccc2c1	3	–
COc1ccc2cc(CCC3(C)OCCO3)ccc2c1	22	–
CCC(CC(C)=O)c1ccc2cc(OC)ccc2c1 (stereo not drawn)	20	–
C[C@]12CCC(=O)C=C1CC[C@@H]1[C@@H]2[C@@H](O)C[C@@]2(C)[C@H]1CC[C@]2(O)C(=O)CO [HYDROCORTISONE]	–	inhibition [2]: inactive; inhibition in vivo at 10 mg/kg [5]: 30%
COc1ccc2cc(CCC(C)=O)ccc2c1 [NABUMETONE]	39	inhibition in vivo at 15 mg/kg [6]: 37%
CC(=O)CCc1ccc2ccccc2c1	20	–
COc1ccc2cc(CCC(C)O)ccc2c1 (stereo not drawn)	32	–
COc1ccc2cc(CC(C)C(C)=O)ccc2c1 (stereo not drawn)	7	–
COc1ccc2cc(CCC(C)OC(=O)CC(C)(C)CC(=O)O)ccc2c1 (stereo not drawn)	26	–
CC(=O)/C=C/c1ccc2cc(C)ccc2c1	29	–
CC(=O)CC(C)c1ccc2cc(C)ccc2c1 (stereo not drawn)	11	–
Cc1ccc2cc(CCC(C)O)ccc2c1 (stereo not drawn)	35	–
CCOc1ccc2cc(CCC(C)=O)ccc2c1	12	–
CC(=O)CCc1ccc2cc(OC(C)=O)ccc2c1	2	–
COc1ccc2cc(C(C)CC(C)=O)ccc2c1 (stereo not drawn)	24	inhibition in vivo at 100 mg/kg [7]: 36%
COc1ccc2cc(CC/C(C)=N\O)ccc2c1	15	–
COc1ccc(CCC(C)=O)c2ccccc12	0	–
COc1ccc2ccccc2c1CCC(C)=O	10	–
COc1ccc2cc(/C=C/C(C)=O)ccc2c1	18	inhibition in vivo at 100 mg/kg [7]: 50%
COc1ccc2cc([C@H](C)C(=O)O)ccc2c1 [NAPROXEN]	–	inhibition in vivo at 6 mg/kg [8]: 30%; inhibition [2]: inactive; inhibition in vivo at 30 mg/kg [9]: 46%
COc1ccc2cc(CC(=O)O)ccc2c1	–	inhibition [1]: Active
